The text below walks through data of ChEMBL document CHEMBL1124838, “5-Hydroxytryptamine (5-HT3) receptor antagonists. 2. 1-Indolinecarboxamides” (J Med Chem, 1990).

Bounds are passed on as bounds.

This assay deals with Serotonin 3 (5-HT3) receptor (Rattus norvegicus) (UniProt P35563+Q9JJ16). Kind of assay: Antagonist potency to 5-hydroxytryptamine 3 receptor was assayed by antagonism of the 5-HT-evoked reflex bradycardia [Bezold-Jarisch(BJ) reflex] in rats. The assay is classed as functional. In a few lines:
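Male rats (260–290 g) anesthetized with urethane (1.25 g/kg ip); blood pressure and heart rate recorded. 5-HT given repeatedly at a submaximal 6 μg/kg iv, and heart-rate changes quantified. Test drug given iv before 5-HT. ID50 is the dose that cuts the 5-HT-evoked response to 50% of control.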
For the compound `CN1C2CCCC1CC(NC(=O)N1CCc3ccccc31)C2` (centres undefined), the ID50 turned out to be 12.5 µg/kg.
In turn, `CN1C2CCC1CC(NC(=O)N1CC3(CCCC3)c3ccccc31)C2` (centres undefined) showed an ID50 of 1.2 µg/kg.
On to `CCN1C2CCC1CC(NC(=O)N1CCc3ccccc31)C2` (centres undefined), for which the ID50 was more than 10 µg/kg.
In the case of `CN1C2CCC1CC(NC(=O)N1CC3(CCCCC3)c3ccccc31)C2` (centres undefined), the ID50 was 3.6 µg/kg.
Regarding `CN1C2CCC1CC(NC(=O)N1CC(c3ccccc3)c3ccccc31)C2` (centres undefined), the ID50 was 1.8 µg/kg.
Consider `Cc1cn(C(=O)NC2CC3CCC(C2)N3C)c2ccccc12` (centres undefined), for which the ID50 worked out at 1.6 µg/kg.
On to `CN1C2CCC1CC(NC(=O)N1CCCc3ccccc31)C2` (centres undefined), for which the ID50 is more than 100 µg/kg.
As for `CN1C2CCC1CC(NC(=O)N1CCc3cc([N+](=O)[O-])ccc31)C2` (centres undefined), the figure is more than 10 µg/kg; as for `CN1C2CCC1CC(NC(=O)N1CCc3cc(F)ccc31)C2` (centres undefined), more than 10 µg/kg; as for `CN1C2CCC1CC(NC(=O)n1ccc3ccccc31)C2` (centres undefined), 7.1 µg/kg.
With `CN1C2CCC1CC(NC(=O)N1CCc3cc(Cl)ccc31)C2` (centres undefined), the ID50 was more than 10 µg/kg.
As for `CC1c2ccccc2N(C(=O)NC2CC3CCC(C2)N3C)C1C` (centres undefined), the figure is 0.5 µg/kg.
As for `CCC1CN(C(=O)NC2CC3CCC(C2)N3C)c2ccccc21` (centres undefined), the figure is 1.5 µg/kg; as for `COc1ccc2c(c1)CCN2C(=O)NC1CC2CCC(C1)N2C` (centres undefined), more than 10 µg/kg; as for `CC1CN(C(=O)NC2CC3CCC(C2)N3C)c2ccccc21` (centres undefined), 3 µg/kg.
`CN1C2CCC1CC(NC(=O)N1CC3(CC3)c3ccccc31)C2` (centres undefined) came in with an ID50 of 3.5 µg/kg.
`CN1C2CCC1CC(NC(=O)C1=CC(C)(C)c3ccccc31)C2` (centres undefined) yielded an ID50 of 1 µg/kg.
The compound `CN1C2CCC1CC(NC(=O)N1CCc3ccccc31)C2` (centres undefined) gave an ID50 of 1.4 µg/kg.
To `CC1N(C(=O)NC2CC3CCC(C2)N3C)c2ccccc2C1(C)C` (centres undefined) belongs 1.4 µg/kg; to `CCc1cn(C(=O)NC2CC3CCC(C2)N3C)c2ccccc12` (centres undefined), 2 µg/kg; to `CN1C2CCC1CC(OC(=O)N1CCc3ccccc31)C2` (centres undefined), 4.3 µg/kg.
For the compound `CN1C2CCCC1CC(NC(=O)c1nn(C)c3ccccc13)C2` (centres undefined), the ID50 was 0.7 µg/kg.
The compound `CN1C2CCC1CC(NC(=O)n1cc(-c3ccccc3)c3ccccc31)C2` (centres undefined) displayed an ID50 of 5.1 µg/kg.
For `CC1Cc2ccccc2N1C(=O)NC1CC2CCC(C1)N2C` (centres undefined), the ID50 is 0.8 µg/kg.
